FLuc stim CS – FLuc activators, initial screening, artefact control for FLuc-dependent activation tests, biochemical, ATPlite luminescence | 200,000 tested, under 10 active | ATPlite luciferase biochemical, 10 min; 0 = ATP-free wells, 1 = DMSO control | Luciferin 4-monooxygenase (Photinus pyralis), P08659 | activation factor at 10 µM;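 active = luciferase activation factor, scaled between plate controls, of at least 2 with compound at 10 µM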
Target sequence (P08659 whole entry, looked up): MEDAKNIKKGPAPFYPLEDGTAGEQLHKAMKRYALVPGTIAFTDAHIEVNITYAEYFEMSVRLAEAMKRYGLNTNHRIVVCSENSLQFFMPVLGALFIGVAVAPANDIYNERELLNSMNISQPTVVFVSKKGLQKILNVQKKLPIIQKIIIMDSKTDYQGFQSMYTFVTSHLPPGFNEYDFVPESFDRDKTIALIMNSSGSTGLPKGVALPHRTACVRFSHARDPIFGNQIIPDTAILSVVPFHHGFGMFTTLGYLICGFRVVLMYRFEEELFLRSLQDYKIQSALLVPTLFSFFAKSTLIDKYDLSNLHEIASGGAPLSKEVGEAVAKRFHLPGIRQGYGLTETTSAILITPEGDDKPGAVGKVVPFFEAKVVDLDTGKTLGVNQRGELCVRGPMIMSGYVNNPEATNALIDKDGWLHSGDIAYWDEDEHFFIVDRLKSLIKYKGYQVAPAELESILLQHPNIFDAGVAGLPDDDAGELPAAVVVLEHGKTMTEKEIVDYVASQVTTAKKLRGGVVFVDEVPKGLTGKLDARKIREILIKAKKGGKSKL
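System: luciferase plus luciferin reagent, cell-free; medium: PBS as buffer for the ATP substrate; dosing: test compounds dosed from 2 mM stocks in 100% DMSO; timing: 10 min post-reagent at room temperature; measured by: luminescence measurement of luciferase light output; evaluation: luciferase activation, seen as luminescence increase over controls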
FLuc inhib CS – firefly luciferase enzyme inhibitors, primary screen, artefact control for luciferase-based inhibitor screens, biochemical, luminescence, ATPLite. Luciferin 4-monooxygenase (Photinus pyralis), P08659. inhibition, % at 10 µM. 200,000 tested, 1.5% active. 10 min;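 active = inhibition above about 50% when tested at 10 µM, limit read from the data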
C8 TRAIL sens – viability loss with TRAIL in NB7+C8 cells, primary screen, TRAIL sensitizer project, cell-based, ATPlite luminescence; inhibition (viability loss, TRAIL sensitization), % at 10 µM; 360,000 tested, 1% active;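 active = compounds causing at least 50% loss of cell viability in the single-dose screen, relative to plate controls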
PPC-1+TRAIL kill – compounds killing PPC-1 cancer cells with TRAIL present, primary screen, TRAIL potentiator project, ATPLite luminescence, uHTS; PPC-1 cells + TRAIL, ATPLite viability luminescence; 220,000 tested, 0.41% active; cell killing (% activity), % at 4 µM or 5 µM;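 active = cell killing above 50% in the first pass at 4 µM, then a duplicate retest at 5 µM averaging 50% or more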;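 also: plate controls were cells with TRAIL plus DMSO for no effect and medium-only wells lacking cells for full effect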
PPC1 cytotox – cytotoxicity in PPC-1 cells, confirmation, cytotoxicity control for TRAIL apoptosis potentiator project, cell-based, ATP content luminescence | PPC-1 viability, ATPlite luminescence, overnight | AID 1447, 2008 | shares compounds with PPC-1+TRAIL kill | cytotoxicity, % at 5 µM | 1,200 tested, 50% active;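 active = reconfirmed compounds whose average cytotoxicity reaches 50% or more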;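 also: 0% = DMSO-treated cells and 100% = wells holding medium but no cells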
An asterisk follows results filed as active; . = no result shown. Shown are actives, neighbours in structure and some others; about 1.5% of the full set was active somewhere.

SMILES	FLuc stim CS	FLuc inhib CS	C8 TRAIL sens	PPC-1+TRAIL kill	PPC1 cytotox
CCNC(=S)NNC(=O)c1cc(-c2ccc(OCC)cc2)nc2ccccc12	0	98.2*	85.7*	93.0*	93.0*
COc1ccccc1NC(=O)COC(=O)CCS(=O)(=O)c1ccc(C)cc1	.	.	4.9	.	.
CSc1ccc(/C=C/C(=O)Nc2ccccc2)cc1	0.2	82.9*	58.1*	64.2*	66.4*
Nc1nonc1-c1nc2ccccc2n1Cc1ccc(F)cc1Cl	1	-0.8	20.5	19.6	.
Cc1ccccc1NC(=O)CCCC(=O)c1ccccc1	.	.	-19.4	.	.
CCOc1ccc(-c2nc(C)c(C(C)=O)n2O)cc1	0.4	63.5*	41.3	31.4	39.4
C/C(=N\NC(=O)c1ccc(Cl)cc1)c1cccs1	0.1	90.2*	75.0*	62.5*	64.1*
O=[N+]([O-])c1ccc(N/N=C/c2sc(N3CCOCC3)nc2-c2ccccc2)c(S(=O)(=O)Nc2ccc(Cl)cc2)c1	1	4.4	9.7	34.5	39.7
CCc1nc2ccccc2n1Cc1ccc(OC)c(OC)c1	1.1	-6.9	4.9	6.4	.
CC(C)(C)c1ccc(C(=O)C2CCCN(C(=O)C3CCOCC3)C2)cc1 (centres undefined)	1	2.4	5.6	.	.
Cc1cc(NC(=O)CSc2ccc(-c3nc4cc(C)c(C)cc4[nH]3)cn2)no1	0.4	61.3*	42.8	58.8*	45.0
Cc1ccc(/C=N/Nc2nnc(Cl)c3ccccc23)cc1	0.1	93.8*	85.8*	78.2*	77.9*
CNC(=S)NCCc1ccc(OC)cc1	1	-3.3	-1.3	33.4	.
O=C(NCc1ccccn1)c1cc(-c2ccc(-c3ccccc3)cc2)nc2ccccc12	0.1	88.0*	82.2*	61.5*	60.9*
Cc1cc(N2CC(=O)N(CCc3ccccc3)C(=O)C2)n2ncnc2n1	1	-4.9	-17.6	10.3	-1.8
CCOc1ccc(-c2nnc(SCC(=O)N(CC)CC)n2N)cc1	1	0.2	-2.1	4.4	.
Oc1cccc(C2c3[nH]c4ccccc4c3CCN2Cc2ccoc2)c1 (centres undefined)	1.1	-5.7	-1.9	7.6	.
CC(=O)c1cnc2c(C(=O)O)cnn2c1C	1	-3.0	-26.1	13.8	.
CC(C)CC(=O)NC(c1cccs1)c1ccc2cccnc2c1O (centres undefined)	1	-3.6	36.4	.	.
Cc1cc(C)n(-c2nc(Nc3ccccc3C)nc(-n3nc(C)cc3C)n2)n1	1.1	-10.7	.	-16.5	.
CCc1nnc(NC(=O)CSc2nc(C)cc(C)c2C#N)s1	0.8	18.5	72.7*	74.0*	73.6*
CCOC(=O)C(Cc1ccccc1)NS(=O)(=O)c1ccc(NC(C)=O)cc1 (centres undefined)	1.1	-5.5	-0.3	20.3	.
CCCCCCCn1c2c(c(=N)c3ccccc31)CCC2	1.1	-6.4	60.5*	17.6	17.3
Cc1cccc(C)c1NC(=O)CNC(=O)c1cccnc1	.	.	-22.9	.	.
CCCn1c(/C=N/Nc2nc3ccccc3[nH]2)nc2ccccc21	0.9	9.9	26.4	-2.0	.
SMILES	FLuc stim CS	FLuc inhib CS	C8 TRAIL sens	PPC-1+TRAIL kill	PPC1 cytotox
COc1ccc(CCNC(=O)C2CCCN(S(=O)(=O)c3cccc4nonc34)C2)cc1OC (centres undefined)	1.1	-7.6	-1.8	-16.3	-6.8
Cc1cc(/C=N/NC(=O)c2cccs2)c(C)n1-c1ccccc1	0.1	91.2*	61.4*	68.7*	67.8*
CCOC(=O)N1CCN(C(=O)c2nc3ccccc3s2)CC1	1	2.0	2.3	11.5	-0.6
COc1ccc(/C=N/Nc2nnc(Cc3ccccc3)c(=O)[nH]2)cc1OC	.	.	67.9*	59.2*	58.9*
Cc1cc(C)c(-c2c(O)c3cnn(-c4ccccc4)c3[nH]c2=O)c(C)c1	1	-4.2	1.2	17.4	.
CC1CCN(C(=O)CS(=O)(=O)Cc2ccccc2)CC1	.	.	0.3	.	.
CCn1c(-c2cc(-c3ccc(OC(C)C)cc3)nc3ccccc23)n[nH]c1=S	0.3	72.3*	56.1*	40.6	34.3
CC1CCCN(c2ncnc3c2cnn3-c2ccccc2)C1 (centres undefined)	.	.	86.0*	77.5*	78.4*
O=C(O)c1c2c(nc3ccccc13)/C(=C/c1ccc(O)cc1)CC2	0	96.0*	57.9*	48.2	48.9
CCOc1cccc(C(=O)Nc2ccccc2OC(F)F)c1	1	-4.3	10.0	8.7	13.4
COc1ccc(/C=C/C(=O)Nc2ccccc2C(=O)O)cc1	0.1	95.0*	85.8*	82.7*	82.6*
NC(=O)N/N=C/c1ccc(-c2cccc(C(F)(F)F)c2)o1	1	-1.8	-9.4	1.6	.
Cc1ccc2[nH]c(-c3ccccc3)cc(=O)c2c1	0.1	85.7*	52.5*	69.0*	67.7*
CC(=O)Nc1ccc(S(=O)(=O)NC2(C(F)(F)F)C(=O)Nc3c2c(=O)n(C)c(=O)n3C)cc1 (centres undefined)	1	-2.6	-5.5	2.0	-2.3
O=C(NCCc1cccs1)c1ccc(Cl)cc1	.	.	38.0	13.4	.
COc1cc(NC(=O)c2ccno2)cc(C(=O)Nc2cccc(C(F)(F)F)c2)c1	.	.	-5.9	6.8	.
O=C(Nc1nc2ccc(S(=O)(=O)N3CCCCC3)cc2s1)c1cccnc1	1	-4.5	-17.7	7.6	.
COc1ccc(-c2csc(C)n2)cc1OC	1	-3.4	-33.6	9.2	.
CCCCC1CC2=C(C(=O)OC(C)(C)O2)C(c2ccc3ccccc3c2)O1 (centres undefined)	.	.	-4.7	.	.
CCOC(=O)c1cnc2c(N=Nc3ccccc3)c(N)nn2c1N	0.3	69.9*	68.6*	58.2*	59.0*
Oc1ccccc1C1SC(c2ccccc2O)SC(c2ccccc2O)S1 (centres undefined)	.	.	-0.9	.	.
O=C(CN1CCSC1=O)N1CCN(S(=O)(=O)c2ccc(Cl)cc2)CC1	.	.	-1.9	.	.
O=C(Nc1ccc(-c2nc3cccnc3s2)cc1)C1CCCO1 (centres undefined)	0.1	91.4*	-4.8	62.5*	63.7*
CC(C)NC(=O)NC(=O)CSc1ccccc1F	1	1.1	12.9	-0.5	.
COc1ccc(N2CCN(c3nc(=S)n(-c4ccccc4)c(C)c3C(C)=O)CC2)cc1	1.1	-6.5	21.7	-7.4	7.8
SMILES	FLuc stim CS	FLuc inhib CS	C8 TRAIL sens	PPC-1+TRAIL kill	PPC1 cytotox
Cc1ccc(C(=O)Nc2cc(C)c(OCC(=O)N3CCOCC3)c(C)c2)cc1	0.1	87.5*	83.1*	79.0*	78.9*
COc1cccc(NC(=O)c2nn(C)cc2Br)c1	.	.	-7.7	.	.
Cc1ccc(C)c(S(=O)(=O)Nc2ccc(C(N)=O)cc2)c1	1.1	-5.1	-0.7	-1.4	.
O=C(CNC(=O)Cn1ccc2ccccc2c1=O)NCCCN1CCN(c2cccc(Cl)c2)CC1	1	-4.6	-3.9	25.8	.
CC(C)(C)c1ccc(NC(=O)Nc2ccc(OCC(=O)N3CCOCC3)cc2)cc1	0.1	91.6*	78.0*	63.1*	63.1*
O=C(CSc1nnnn1Cc1ccccc1)N1CCN(c2ccccc2)CC1	1	0.3	-4.2	4.6	.
C/C(=N/NC(=O)c1cccs1)c1c(C)[nH]n(-c2nc3ccccc3s2)c1=O	0.1	93.2*	88.6*	76.5*	74.6*
O=C(O)CC(NC(=O)c1ccccc1NC(=O)c1ccccc1)C(=O)O (centres undefined)	1	-4.1	-4.3	4.7	3.3
O=C(O)c1ccc(/C=N/NC(=O)c2ccc(F)cc2)cc1	.	.	-12.1	5.3	.

Screens deposited in PubChem BioAssay by Sanford-Burnham Center for Chemical Genomics.
